Laboratory results as given in ChEMBL document CHEMBL2396594, “Designing allosteric regulators of thrombin. Exosite 2 features multiple subsites that can be targeted by sulfated small molecules for inducing inhibition” (J Med Chem, 2013).
Calls of active or inactive are those of the source. No cut-off for these calls is given here.

What was measured:
Homo sapiens [1] = species on record: Homo sapiens; experiment: (§1) Binding affinity to human plasma alpha-thrombin exosite-2 using spectrozyme TH as substrate after overnight incubation at 25 degC by spectrophotometric analysis in presence of 20 uM heparin octasaccharide; type: cell-free
[2] = as §1; type: cell-free
Homo sapiens [3] = species on record: Homo sapiens; experiment: (§2) Binding affinity to human plasma alpha-thrombin exosite-2 using spectrozyme TH as substrate after overnight incubation at 25 degC by spectrophotometric analysis in presence of 3 uM heparin octasaccharide; type: cell-free
[4] = as §2; type: cell-free
Homo sapiens [5] = species on record: Homo sapiens; experiment: Uncompetitive inhibition of human plasma alpha-thrombin using spectrozyme TH as substrate assessed as decrease in enzyme Vmax at 3.6 uM after overnight incubation at 25 degC by Michaelis-Menten equation analysis relative to control; type: cell-free
Procedure, shortened: (§3)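 5 nM plasma α-thrombin with fixed inhibitor, preincubated overnight at 25 °C or 2 h at 37 °C in 20 mM Tris-HCl pH 7.4, 100 mM NaCl, 2.5 mM CaCl2, 0.1% PEG8000. Initial Spectrozyme TH (2−80 μM) hydrolysis rate read at 405 nm with under 10% substrate consumption. Michaelis−Menten fit gives KM and VMAX; error ±1 SE.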

Homo sapiens [6] = species on record: Homo sapiens; experiment: (§4) Binding affinity to human plasma alpha-thrombin exosite-1 using spectrozyme TH as substrate after overnight incubation at 25 degC by spectrophotometric analysis in presence of 15 nM hirugen peptide; type: cell-free
[7] = as §4; type: cell-free
Homo sapiens [8] = species on record: Homo sapiens; experiment: Uncompetitive inhibition of human plasma alpha-thrombin using spectrozyme TH as substrate assessed as decrease in substrate Km at 9.9 uM after 2 hrs at 37 degC by Michaelis-Menten equation analysis relative to control; type: cell-free; procedure, shortened: as §3
[9] = Inhibition of recombinant human thrombin R233A mutant expressed in BHK cells using S2238 as substrate after overnight incubation at 25 degC
Procedure, shortened: (§5)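 BHK-expressed, HPC4 immunoaffinity-purified thrombins, activated from prothrombin form. Active-site concentration from amidolysis and antithrombin titration. Enzyme (1.5−7.5 nM final) incubated overnight at 25 °C with inhibitor in Tris pH 7.4 buffer in coated cuvettes. Residual activity from S2238 initial rate at A405, using at least 9−10 points. Logistic fit gives IC50. Ratio is mutant IC50 over wild-type IC50.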

[10] = Inhibition of recombinant human thrombin R175A mutant expressed in BHK cells using S2238 as substrate after overnight incubation at 25 degC; procedure, shortened: as §5
[11] = Inhibition of recombinant human thrombin R126A mutant expressed in BHK cells using S2238 as substrate after overnight incubation at 25 degC; procedure, shortened: as §5
Homo sapiens [12] = species on record: Homo sapiens; experiment: Uncompetitive inhibition of human plasma alpha-thrombin using spectrozyme TH as substrate assessed as decrease in enzyme Vmax at 9.9 uM after 2 hrs at 37 degC by Michaelis-Menten equation analysis relative to control; type: cell-free; procedure, shortened: as §3
Homo sapiens [13] = species on record: Homo sapiens; experiment: (§6) Binding affinity to human plasma alpha-thrombin exosite-2 using spectrozyme TH as substrate after overnight incubation at 25 degC by spectrophotometric analysis in presence of 1 uM heparin octasaccharide; type: cell-free
[14] = as §6; type: cell-free
[15] = Inhibition of recombinant human thrombin R165A mutant expressed in BHK cells using S2238 as substrate after overnight incubation at 25 degC; procedure, shortened: as §5
Plasma = experiment: Anticoagulant activity in human plasma assessed as increase in activated partial […] time at 139 uM after 4 mins by fibrometric analysis relative to control; type: functional
Procedure, shortened: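 Citrated human plasma, one-stage recalcification, fibrometer read-out. APTT: 90 μL plasma + 10 μL inhibitor or vehicle + prewarmed 0.2% ellagic acid, 4 min, then 25 mM CaCl2 (37 °C). PT: inhibitor + plasma 30 s at 37 °C, then prewarmed thromboplastin. Duplicates. Quadratic trend line fit gives concentration doubling clotting time versus vehicle blank.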

[16] = Inhibition of recombinant human thrombin K235A mutant expressed in BHK cells using S2238 as substrate after overnight incubation at 25 degC; procedure, shortened: as §5
Prothrombin [17] = molecular target: Prothrombin (Homo sapiens, UniProt P00734); experiment: Inhibition of wild type recombinant human thrombin expressed in BHK cells using S2238 as substrate after overnight incubation at 25 degC; procedure, shortened: as §5
[18] = Inhibition of recombinant human thrombin K169A mutant expressed in BHK cells using S2238 as substrate after overnight incubation at 25 degC; procedure, shortened: as §5
Homo sapiens [19] = species on record: Homo sapiens; experiment: (§7) Binding affinity to human plasma alpha-thrombin exosite-2 using spectrozyme TH as substrate after overnight incubation at 25 degC by spectrophotometric analysis in presence of 42.6 uM unfractionated heparin; type: cell-free
[20] = as §7; type: cell-free
[21] = Inhibition of human plasma alpha-thrombin assessed as spectrozyme TH hydrolysis preincubated for 10 mins by spectrophotometric analysis; type: cell-free
Procedure, shortened: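 Human plasma α-thrombin (5 nM final) with inhibitor (1−900 μM final) in 20 mM Tris-HCl pH 7.4, 100 mM NaCl, 2.5 mM CaCl2, 0.1% PEG8000, PEG20000-coated cuvettes, 10 min. Spectrozyme TH then added (30 μM final). Initial rate from A405 increase. Residual activity fitted by logistic equation with floating Hill slope, Y0, YM to give IC50.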

[22] = molecular target: Coagulation factor X (Homo sapiens) (UniProt P00742); experiment: Inhibition of human factor 10a at 365 uM
Homo sapiens [23] = species on record: Homo sapiens; experiment: (§8) Binding affinity to human plasma alpha-thrombin exosite-2 using spectrozyme TH as substrate after overnight incubation at 25 degC by spectrophotometric analysis in presence of 10 uM heparin octasaccharide; type: cell-free
[24] = as §8; type: cell-free
Homo sapiens [25] = species on record: Homo sapiens; experiment: Selectivity ratio of IC50 for recombinant human thrombin K236A mutant to IC50 for wild type recombinant human thrombin; procedure, shortened: as §5
[26] = Inhibition of recombinant human thrombin K236A mutant expressed in BHK cells using S2238 as substrate after overnight incubation at 25 degC; procedure, shortened: as §5
[27] = Inhibition of recombinant human thrombin R173A mutant expressed in BHK cells using S2238 as substrate after overnight incubation at 25 degC; procedure, shortened: as §5
Homo sapiens [28] = species on record: Homo sapiens; experiment: Selectivity ratio of IC50 for human plasma alpha-thrombin to IC50 for wild type recombinant human thrombin
Prothrombin [29] = molecular target: Prothrombin (Homo sapiens, UniProt P00734, R97A); experiment: Inhibition of recombinant human thrombin R97A mutant expressed in BHK cells using S2238 as substrate after overnight incubation at 25 degC; procedure, shortened: as §5
Homo sapiens [30] = species on record: Homo sapiens; experiment: (§9) Binding affinity to human plasma alpha-thrombin exosite-2 using spectrozyme TH as substrate after overnight incubation at 25 degC by spectrophotometric analysis in presence of 0.65 uM gamma'-fibrinogen peptide; type: cell-free
[31] = as §9; type: cell-free
Homo sapiens [32] = species on record: Homo sapiens; experiment: Uncompetitive inhibition of human plasma alpha-thrombin using spectrozyme TH as substrate assessed as decrease in substrate Km at 3.6 uM after overnight incubation at 25 degC by Michaelis-Menten equation analysis relative to control; type: cell-free; procedure, shortened: as §3
Homo sapiens [33] = species on record: Homo sapiens; experiment: (§10) Binding affinity to human plasma alpha-thrombin exosite-2 using spectrozyme TH as substrate after overnight incubation at 25 degC by spectrophotometric analysis in presence of 2 uM gamma'-fibrinogen peptide; type: cell-free
[34] = as §10; type: cell-free

Coagulation factor X (Homo sapiens), sequence (P00742 41-179 limits assumed): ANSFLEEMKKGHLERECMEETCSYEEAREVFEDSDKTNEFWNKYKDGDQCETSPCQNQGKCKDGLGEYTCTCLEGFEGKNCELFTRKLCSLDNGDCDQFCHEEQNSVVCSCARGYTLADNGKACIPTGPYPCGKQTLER
Coagulation factor X (Homo sapiens), sequence (P00742 235-488 limits assumed): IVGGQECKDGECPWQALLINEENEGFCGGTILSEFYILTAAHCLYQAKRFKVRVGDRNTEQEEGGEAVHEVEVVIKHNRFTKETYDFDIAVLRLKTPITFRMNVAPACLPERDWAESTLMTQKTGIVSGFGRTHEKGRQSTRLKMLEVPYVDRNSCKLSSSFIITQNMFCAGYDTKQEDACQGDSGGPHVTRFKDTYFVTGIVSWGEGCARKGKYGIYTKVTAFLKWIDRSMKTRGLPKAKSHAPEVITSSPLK

- pIC50(app) (Homo sapiens [1]): 5.75
- IC50 [2]: 1800 nM
- pIC50(app) (Homo sapiens [3]): 5.87
- IC50 [4]: 1400 nM
- fold change (FC) (Homo sapiens [5]): 4.3
- pIC50(app) (Homo sapiens [6]): 6.04
- IC50 [7]: 900 nM
- fold change (FC) (Homo sapiens [8]): 4.1
- IC50 [9]: 980 nM
- pIC50 [9]: 6.01
- IC50 [10]: 430 nM
- pIC50 [10]: 6.363
- IC50 [11]: 290 nM
- pIC50 [11]: 6.55
- fold change (FC) (Homo sapiens [12]): 5.7
- pIC50(app) (Homo sapiens [13]): 5.87
- IC50 [14]: 1300 nM
- pIC50 [15]: 6.59
- IC50 [16]: 270 nM
- pIC50 [16]: 6.57
- IC50 (Prothrombin [17]; read-out: IC50): 260 nM
- IC50 (Prothrombin [17]; read-out: pIC50 (converted)): 263 nM
- IC50 [18]: 330 nM
- pIC50 [18]: 6.48
- pIC50(app) (Homo sapiens [19]): 5.26
- IC50 [20]: 5600 nM
- IC50 ([21]; read-out: IC50): 670 nM
- IC50 ([21]; read-out: pIC50 (converted)): 676 nM
- inhibition [22]: inactive
- pIC50(app) (Homo sapiens [23]): 5.78
- IC50 [24]: 1600 nM
- Ratio IC50 (Homo sapiens [25]): 1.5
- IC50 [26]: 400 nM
- pIC50 [26]: 6.4
- pIC50 [27]: 6.59
- Ratio IC50 (Homo sapiens [28]): 2.5
- IC50 (Prothrombin [29]; read-out: IC50): 370 nM
- IC50 (Prothrombin [29]; read-out: pIC50 (converted)): 363 nM
- pIC50(app) (Homo sapiens [30]): 5.95
- IC50 [31]: 1100 nM
- fold change (FC) (Homo sapiens [32]): 3.1
- pIC50(app) (Homo sapiens [33]): 5.92
- IC50 [34]: 1200 nM
Compound: CCOC(=O)c1c(C)oc2cc(OC)c(OCc3oc4cc(OC)c(OCc5oc6cc(OC)c(OS(=O)(=O)[O-])cc6c5C(=O)OCC)cc4c3C(=O)OCC)cc12.[Na+]
- fold change (FC) (Plasma): 2
